# Results taken from ChEMBL document CHEMBL3797170, “A Grand Challenge: Unbiased Phenotypic Function of Metabolites from Jaspis splendens against Parkinson's Disease” (J Nat Prod, 2016).
# Activity calls are given as the source filed them. The calls are words filed in the database; no cut-off is given here.
# Legend:
# ONS [1] = assay: Induction of phenotypic perturbation in human ONS cells assessed as decrease in EEA1-associated early endosomes level in at 10 uM after 24 hrs by EEA1 staining based assay relative to control; format: functional, cell-based
# In short: (§1)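 hONS cells from Parkinson's disease patient line C1 200 08 0013, 1350 cells/well in DMEM/F12 with 10% FBS, exposed to 10 μM compound (0.6% DMSO; DMSO alone as control) for 24 h at 37 °C, 5% CO2. Live stain with LysoTracker Red DND-99 (100 nM, 1 h), then PFA fixation, anti-EEA1 immunostaining, DAPI and CellMask. Imaged at 20×, six fields/well, per-cell features given as log2 ratio to DMSO.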
# ONS [2] = assay: Induction of phenotypic perturbation in human ONS cells assessed as decrease in autophagy markers level in at 10 uM after 24 hrs relative to control; format: functional, cell-based
# In short: (§2)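 Patient-derived hONS cells (Parkinson's line C1 200 08 0013), 1350 cells/well in DMEM/F12 + 10% FBS, exposed to 10 μM compound (0.6% DMSO final; DMSO 0.6% as negative control) for 24 h at 37 °C, 5% CO2. Plate 1: MitoTracker Orange 400 nM, fixed, anti-α-tubulin and anti-LC3b. Plate 2: LysoTracker Red 100 nM, anti-EEA1, CellMask. DAPI on all cells.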
# [3] = target: Tubulin alpha (Homo sapiens) (UniProt P0DPH7+P68366+Q71U36+P68363+Q9BQE3+Q6PEY2+A6NHL2+Q9NY65); assay: Induction of phenotypic perturbation in human ONS cells assessed as increase in apha tubulin marker at 10 uM after 24 hrs by alpha tubulin staining based assay relative to control; format: functional, cell-based
# In short: (§3)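 hONS patient cells (line C1 200 08 0013; 1350/well, DMEM/F12 plus 10% FBS) were given 10 μM compound in 0.6% DMSO, with DMSO as control, for 24 h at 37 °C. MitoTracker Orange CMTMRos (400 nM, 30 min) was applied live before 4% PFA fixation. Anti-α-tubulin and anti-LC3b immunofluorescence plus DAPI followed. High-content imaging used six images/well, with cell segmentation, and each feature was expressed as log2 ratio versus DMSO.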
# ONS [4] = assay: Induction of phenotypic perturbation in human ONS cells assessed as increase in LC3b marker at 10 uM after 24 hrs by LC3b staining based assay relative to control; format: functional, cell-based; in short: as §3
# ONS [5] = assay: Induction of phenotypic perturbation in human ONS cells assessed as increase in mitochondrial marker at 10 uM after 24 hrs by mitotracker orange staining based assay relative to control; format: functional, cell-based; in short: as §3
# ONS [6] = assay: Induction of phenotypic perturbation in human ONS cells assessed as increase in lysosome marker at 10 uM after 24 hrs by lysotrack red DND-99 staining based assay relative to control; format: functional, cell-based; in short: as §1
# [7] = Cytotoxicity against human ONS cells derived from parkinsons disease patients assessed as alteration of cellular parameters at 10 uM; format: cell-based; in short: as §2
# [8] = Cytotoxicity against human ONS cells derived from parkinsons disease patients assessed as alteration of nuclear parameters at 10 uM; format: cell-based; in short: as §2
# ONS [9] = assay: Induction of phenotypic perturbation in human ONS cells assessed as increase in EEA1-associated early endosomes level in at 10 uM after 24 hrs by EEA1 staining based assay relative to control; format: functional, cell-based
# ONS [10] = assay: Induction of phenotypic perturbation in human ONS cells assessed as decrease in lysosome marker at 10 uM after 24 hrs by lysotrack red DND-99 staining based assay relative to control; format: functional, cell-based
SMILES,Activity (ONS [1]),Activity (ONS [2]),Activity [3],Activity (ONS [4]),Activity (ONS [5]),Activity (ONS [6]),other results
NCCc1c[nH]c2cc(Br)ccc12,Active,Active,–,–,–,–,–
N#Cc1cn([C@@H]2O[C@H](CO)[C@@H](O)[C@H]2O)c2nc[nH]c(=O)c12,Active,–,Active,Active,Active,Active,–
O=C(NC(=O)c1c[nH]c2cc(Br)ccc12)c1c[nH]c2cc(Br)ccc12,Active,–,Active,Active,Active,Active,–
CSc1c(CC(=O)O)[n+](C)cn1C,Active,–,Active,Active,Active,Active,–
CNc1nc2nccnc2c(=O)n1C,Active,–,Active,Active,Active,Active,–
C[C@@H]1NC(=O)[C@@H](C)C/C=C/[C@H](C)C[C@H](C)OC(=O)C[C@H](c2ccc(O)cc2)NC(=O)[C@@H](Cc2c(Br)[nH]c3ccccc23)N(C)C1=O,–,–,–,–,–,–,Activity [7]: Toxic; Activity [8]: Toxic
COC(=O)c1cn([C@@H]2O[C@H](CO)[C@@H](O)[C@H]2O)c2ncnc(N)c12,Active,–,–,–,–,–,–
C=C1C[C@H](C)C(=O)N[C@@H](C)C(=O)N(C)[C@H](Cc2c(Br)[nH]c3ccccc23)C(=O)N[C@@H](c2ccc(O)cc2)CC(=O)O[C@@H](C)C[C@@H](C)C1=O [JASPLAKINOLIDE B],–,–,–,–,–,–,Activity [7]: Toxic; Activity [8]: Toxic
N#Cc1cn([C@@H]2O[C@H](CO)[C@@H](O)[C@H]2O)c2ncnc(N)c12,Active,Active,–,–,–,–,–
NC(=O)c1cn([C@@H]2O[C@H](CO)[C@@H](O)[C@H]2O)c2ncnc(N)c12,Active,Active,–,–,–,–,–
Nc1nc2c(ncn2[C@@H]2O[C@H](CO)[C@@H](O)[C@H]2O)c(=O)[nH]1,Active,Active,–,–,–,–,–
C/C1=C\[C@H](C)C[C@H](C)OC(=O)C[C@H](c2ccc(O)c(Br)c2)NC(=O)[C@@H](Cc2c(Br)[nH]c3ccccc23)N(C)C(=O)[C@H](C)NC(=O)[C@@H](C)C1 [PIPESTELIDE A],–,–,–,–,–,–,Activity [7]: Toxic; Activity [8]: Toxic
COC(=O)c1c[nH]c2ncnc(N)c12,Active,–,–,–,–,–,–
C/C1=C\[C@H](C)C[C@H](C)OC(=O)C[C@H](c2ccc(O)cc2)NC(=O)[C@@H](Cc2c(Br)[nH]c3ccccc23)N(C)C(=O)[C@H](C)NC(=O)[C@@H](C)C1 [JASPAMIDE],–,–,–,–,–,–,Activity [7]: Toxic; Activity [8]: Toxic
COC(=O)c1c[nH]c2cc(Br)ccc12,Active,–,–,–,–,–,–
N=C(N)c1c[nH]c2cc(Br)ccc12,Active,–,Active,Active,Active,Active,–
NC(=O)c1c[nH]c2cc(Br)ccc12,Active,Active,Active,Active,Active,Active,–
Cc1cn([C@H]2C[C@H](O)[C@@H](CO)O2)c(=O)[nH]c1=O,Active,Active,–,–,–,–,–
COc1cc2c3c(c(=O)oc2cc1O)NCCS3(=O)=O,–,–,–,–,–,–,Activity (ONS [9]): Active; Activity (ONS [10]): Active
NC(=O)c1c[nH]c2ncnc(N)c12,Active,–,–,–,–,–,–
Nc1ncc2ncn([C@@H]3O[C@H](CO)[C@@H](O)[C@H]3O)c2n1,Active,Active,–,–,–,–,–
N#Cc1c[nH]c2ncnc(N)c12,Active,–,–,–,–,–,–
C/C(=C\[C@H](C)C[C@H](C)O)C[C@H](C)C(=O)N[C@@H](C)C(=O)N(C)[C@H](Cc1c(Br)[nH]c2ccccc12)C(=O)N[C@H](CC(=O)O)c1ccc(O)cc1 [JASPLAKINOLIDE Z1],Active,–,Active,Active,Active,Active,Activity [7]: Toxic; Activity [8]: Toxic
